Series [1] is described as follows: Dissociation constant, pKa of the compound. The format is physicochemical.
The target of series [2] is T1, Lysine-specific demethylase 4C (Homo sapiens, UniProt Q9H3R0).
T1 sequence (Q9H3R0 whole entry): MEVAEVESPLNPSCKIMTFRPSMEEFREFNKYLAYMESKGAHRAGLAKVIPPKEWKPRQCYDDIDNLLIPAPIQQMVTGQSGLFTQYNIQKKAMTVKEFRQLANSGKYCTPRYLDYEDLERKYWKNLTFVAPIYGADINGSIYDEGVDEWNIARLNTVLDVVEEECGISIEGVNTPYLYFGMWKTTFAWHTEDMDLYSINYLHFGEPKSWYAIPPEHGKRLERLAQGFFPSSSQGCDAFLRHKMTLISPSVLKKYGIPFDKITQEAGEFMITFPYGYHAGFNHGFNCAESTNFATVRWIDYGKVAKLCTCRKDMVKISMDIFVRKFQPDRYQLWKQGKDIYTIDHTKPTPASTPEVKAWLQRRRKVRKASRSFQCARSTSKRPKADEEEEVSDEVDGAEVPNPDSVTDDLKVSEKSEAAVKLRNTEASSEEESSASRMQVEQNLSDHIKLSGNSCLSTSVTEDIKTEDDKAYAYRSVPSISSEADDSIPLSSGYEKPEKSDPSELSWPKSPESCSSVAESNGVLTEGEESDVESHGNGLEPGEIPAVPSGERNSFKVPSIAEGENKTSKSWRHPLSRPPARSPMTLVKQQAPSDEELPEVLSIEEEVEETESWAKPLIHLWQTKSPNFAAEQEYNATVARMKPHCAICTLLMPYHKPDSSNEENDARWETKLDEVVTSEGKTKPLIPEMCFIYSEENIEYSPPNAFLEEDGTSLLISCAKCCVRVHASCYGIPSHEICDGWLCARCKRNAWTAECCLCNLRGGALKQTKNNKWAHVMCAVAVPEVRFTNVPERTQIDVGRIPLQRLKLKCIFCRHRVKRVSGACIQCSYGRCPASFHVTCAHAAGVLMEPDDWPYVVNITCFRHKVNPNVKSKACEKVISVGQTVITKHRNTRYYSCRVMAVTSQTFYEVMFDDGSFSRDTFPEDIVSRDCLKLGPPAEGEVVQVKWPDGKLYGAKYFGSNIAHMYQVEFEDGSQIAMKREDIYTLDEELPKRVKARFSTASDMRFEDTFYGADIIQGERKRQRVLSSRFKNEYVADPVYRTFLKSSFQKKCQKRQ
The series is described as follows: Inhibition of N-terminal his-tagged human KDM4C expressed in Escherichia coli BL21(DE3) using trimethylated peptide substrate by RFMS assay.

In series [3] the target is T2, Lysine-specific demethylase 5C (Homo sapiens, UniProt P41229). In words: Inhibition of KDM5C catalytic domain (1 -764 aa) (unknown origin) expressed in Sf9 cells using H3K4Me3 peptide as substrate by RFMS assay.
In series [4] the target is T2, Lysine-specific demethylase 5C. In words: Inhibition of human KDM5C transfected in U2OS cells assessed as inhibition of […] demethylation for 24 hrs. Format: cell-based. In outline: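 High-content cell imaging assay in U2OS cells overexpressing KDM5C, the same cell type as the KDM4C cellular mechanistic assay. Cellular potency reported as pIC50.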
A further series concerns the target Prolyl hydroxylase EGLN3 (Homo sapiens, UniProt Q9H6Z9). The series is described as follows: Inhibition of full-length EGLN3 (unknown origin) expressed in Escherichia coli BL21(DE3) cells by HTRF assay. Background: In TR-FRET formats the signal depends on donor and acceptor labels being close together.
For series [5], the target named is T1, Lysine-specific demethylase 4C. In words: Inhibition of N-terminal HALO-tagged full-length human KDM4C transfected in U2OS cells assessed as inhibition of H3K9Me3 demethylation for 24 hrs.
The next series can be described thus: physchem. The note with it: buffer, pH 7.4.
In series [6] the target is T3, Lysine-specific demethylase 4D (Homo sapiens, UniProt Q6B0I6).
T3 sequence (Q6B0I6 whole entry): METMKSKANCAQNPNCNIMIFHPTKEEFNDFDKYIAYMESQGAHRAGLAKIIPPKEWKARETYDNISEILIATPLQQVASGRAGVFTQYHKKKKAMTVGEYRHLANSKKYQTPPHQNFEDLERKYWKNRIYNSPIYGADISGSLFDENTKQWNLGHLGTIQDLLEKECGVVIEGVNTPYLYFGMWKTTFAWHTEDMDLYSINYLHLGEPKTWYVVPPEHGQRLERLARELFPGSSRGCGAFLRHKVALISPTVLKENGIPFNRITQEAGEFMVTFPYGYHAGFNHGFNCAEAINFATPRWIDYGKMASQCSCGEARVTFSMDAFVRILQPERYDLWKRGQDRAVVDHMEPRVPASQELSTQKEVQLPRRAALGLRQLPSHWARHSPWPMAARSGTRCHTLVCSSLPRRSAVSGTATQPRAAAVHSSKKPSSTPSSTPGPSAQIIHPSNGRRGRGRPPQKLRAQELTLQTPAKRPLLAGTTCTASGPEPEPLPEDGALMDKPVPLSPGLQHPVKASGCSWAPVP
In words: Inhibition of KDM4D (unknown origin) by RFMS assay.

The target of series [7] is T4, Lysine-specific demethylase 4A (Homo sapiens, UniProt O75164).
T4 sequence (O75164 whole entry): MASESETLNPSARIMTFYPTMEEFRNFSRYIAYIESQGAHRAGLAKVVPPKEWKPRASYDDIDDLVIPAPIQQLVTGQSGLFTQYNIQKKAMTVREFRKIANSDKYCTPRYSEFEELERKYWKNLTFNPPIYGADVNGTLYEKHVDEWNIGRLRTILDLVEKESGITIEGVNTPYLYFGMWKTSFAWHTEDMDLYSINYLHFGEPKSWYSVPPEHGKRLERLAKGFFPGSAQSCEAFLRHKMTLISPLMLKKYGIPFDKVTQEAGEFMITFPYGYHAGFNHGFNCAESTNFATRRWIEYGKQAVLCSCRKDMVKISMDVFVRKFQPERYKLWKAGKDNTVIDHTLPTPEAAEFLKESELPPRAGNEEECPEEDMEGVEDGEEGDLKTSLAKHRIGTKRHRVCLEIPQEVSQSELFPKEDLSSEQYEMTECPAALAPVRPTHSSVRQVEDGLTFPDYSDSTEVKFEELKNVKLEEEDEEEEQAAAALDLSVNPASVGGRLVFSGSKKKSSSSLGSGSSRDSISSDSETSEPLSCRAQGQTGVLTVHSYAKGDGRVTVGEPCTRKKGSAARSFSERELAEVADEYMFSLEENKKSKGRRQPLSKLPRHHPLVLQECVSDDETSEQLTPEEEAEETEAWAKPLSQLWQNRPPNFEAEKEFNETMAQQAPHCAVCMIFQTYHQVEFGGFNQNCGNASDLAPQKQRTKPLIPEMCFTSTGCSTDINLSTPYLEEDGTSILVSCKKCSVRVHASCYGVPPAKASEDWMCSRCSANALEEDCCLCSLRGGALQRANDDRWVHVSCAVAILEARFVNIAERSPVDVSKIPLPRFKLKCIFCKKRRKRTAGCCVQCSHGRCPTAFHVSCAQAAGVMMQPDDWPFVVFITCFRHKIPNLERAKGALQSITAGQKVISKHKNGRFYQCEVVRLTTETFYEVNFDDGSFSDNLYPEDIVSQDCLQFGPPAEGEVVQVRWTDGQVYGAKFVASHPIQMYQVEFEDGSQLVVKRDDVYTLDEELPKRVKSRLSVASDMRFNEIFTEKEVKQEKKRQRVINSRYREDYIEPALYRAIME
The series is described as follows: Inhibition of KDM4A (unknown origin) by RFMS assay.

For series [8], the target named is Lysine-specific demethylase 6B (Homo sapiens, UniProt O15054). The series is described as follows: Inhibition of KDM6B (unknown origin) by RFMS assay.
The target of series [9] is T5, Lysine-specific demethylase 4E (Homo sapiens, UniProt B2RXH2).
T5 sequence (B2RXH2 whole entry): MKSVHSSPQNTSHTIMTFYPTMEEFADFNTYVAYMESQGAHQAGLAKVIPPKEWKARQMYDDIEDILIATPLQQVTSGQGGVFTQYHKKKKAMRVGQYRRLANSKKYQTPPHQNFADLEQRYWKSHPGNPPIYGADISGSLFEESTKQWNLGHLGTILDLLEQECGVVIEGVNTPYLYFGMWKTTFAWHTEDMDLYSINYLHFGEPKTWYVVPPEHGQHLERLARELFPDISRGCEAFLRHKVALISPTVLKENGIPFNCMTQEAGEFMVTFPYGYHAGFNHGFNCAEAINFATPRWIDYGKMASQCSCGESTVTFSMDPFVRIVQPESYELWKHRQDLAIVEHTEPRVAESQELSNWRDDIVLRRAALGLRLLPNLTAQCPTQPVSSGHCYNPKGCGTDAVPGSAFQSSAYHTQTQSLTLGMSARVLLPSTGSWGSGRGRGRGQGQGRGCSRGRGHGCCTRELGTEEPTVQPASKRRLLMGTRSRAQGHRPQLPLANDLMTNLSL
In words: Inhibition of KDM4E (unknown origin) by RFMS assay.

For series [10], the target named is T1, Lysine-specific demethylase 4C. In words: Inhibition of N-terminal his-tagged full-length human KDM4C transfected in U2OS cells assessed as inhibition of H3K9Me3 demethylation for 24 hrs. The format is cell-based.

Experimental findings from ChEMBL document CHEMBL3769320, “Cell Penetrant Inhibitors of the KDM4 and KDM5 Families of Histone Lysine Demethylases. 2. Pyrido[3,4-d]pyrimidin-4(3H)-one Derivatives” (J Med Chem, 2016) are described below.

Chain of Lysine-specific demethylase 6B (O15054 whole entry): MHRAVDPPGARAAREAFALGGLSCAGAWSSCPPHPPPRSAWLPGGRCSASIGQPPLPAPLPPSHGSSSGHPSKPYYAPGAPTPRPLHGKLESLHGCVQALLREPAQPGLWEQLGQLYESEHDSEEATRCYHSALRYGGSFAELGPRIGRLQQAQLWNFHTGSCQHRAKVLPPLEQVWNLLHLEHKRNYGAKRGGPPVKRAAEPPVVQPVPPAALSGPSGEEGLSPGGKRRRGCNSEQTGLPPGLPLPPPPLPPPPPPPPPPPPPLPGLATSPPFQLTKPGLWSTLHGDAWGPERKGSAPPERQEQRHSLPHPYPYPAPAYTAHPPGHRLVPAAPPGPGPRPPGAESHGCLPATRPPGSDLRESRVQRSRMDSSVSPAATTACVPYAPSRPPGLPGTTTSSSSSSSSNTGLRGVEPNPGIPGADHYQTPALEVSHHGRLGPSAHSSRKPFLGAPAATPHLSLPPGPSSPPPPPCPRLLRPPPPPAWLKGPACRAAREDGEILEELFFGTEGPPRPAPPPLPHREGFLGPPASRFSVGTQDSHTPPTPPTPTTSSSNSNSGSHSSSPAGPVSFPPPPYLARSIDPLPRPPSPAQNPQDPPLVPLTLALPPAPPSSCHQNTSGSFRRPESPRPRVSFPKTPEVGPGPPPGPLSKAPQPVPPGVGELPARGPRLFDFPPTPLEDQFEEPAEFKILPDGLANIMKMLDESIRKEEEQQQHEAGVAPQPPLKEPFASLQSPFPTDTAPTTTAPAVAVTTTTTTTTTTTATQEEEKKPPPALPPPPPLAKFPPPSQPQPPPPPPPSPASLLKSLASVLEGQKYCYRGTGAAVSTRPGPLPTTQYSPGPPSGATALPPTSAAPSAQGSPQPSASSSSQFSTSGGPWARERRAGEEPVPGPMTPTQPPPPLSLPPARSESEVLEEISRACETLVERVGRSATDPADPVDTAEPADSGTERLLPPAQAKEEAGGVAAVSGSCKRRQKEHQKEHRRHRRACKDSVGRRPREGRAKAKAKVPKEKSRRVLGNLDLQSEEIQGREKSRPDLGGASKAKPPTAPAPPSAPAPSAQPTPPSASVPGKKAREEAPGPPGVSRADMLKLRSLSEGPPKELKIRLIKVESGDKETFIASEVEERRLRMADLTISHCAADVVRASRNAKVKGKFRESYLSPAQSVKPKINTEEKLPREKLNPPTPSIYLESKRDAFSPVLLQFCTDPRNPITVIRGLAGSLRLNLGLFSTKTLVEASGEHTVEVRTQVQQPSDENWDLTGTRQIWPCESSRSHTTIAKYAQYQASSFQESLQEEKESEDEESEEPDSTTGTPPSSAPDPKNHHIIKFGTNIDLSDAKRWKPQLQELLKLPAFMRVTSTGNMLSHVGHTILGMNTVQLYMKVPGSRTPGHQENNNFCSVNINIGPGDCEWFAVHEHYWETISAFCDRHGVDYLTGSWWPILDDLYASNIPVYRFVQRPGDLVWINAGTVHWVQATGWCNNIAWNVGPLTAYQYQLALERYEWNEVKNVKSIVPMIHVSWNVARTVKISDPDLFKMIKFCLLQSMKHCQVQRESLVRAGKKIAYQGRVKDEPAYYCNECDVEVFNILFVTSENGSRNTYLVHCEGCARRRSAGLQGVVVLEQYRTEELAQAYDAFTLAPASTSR
T2 sequence (P41229 whole entry, the tested form may be a part): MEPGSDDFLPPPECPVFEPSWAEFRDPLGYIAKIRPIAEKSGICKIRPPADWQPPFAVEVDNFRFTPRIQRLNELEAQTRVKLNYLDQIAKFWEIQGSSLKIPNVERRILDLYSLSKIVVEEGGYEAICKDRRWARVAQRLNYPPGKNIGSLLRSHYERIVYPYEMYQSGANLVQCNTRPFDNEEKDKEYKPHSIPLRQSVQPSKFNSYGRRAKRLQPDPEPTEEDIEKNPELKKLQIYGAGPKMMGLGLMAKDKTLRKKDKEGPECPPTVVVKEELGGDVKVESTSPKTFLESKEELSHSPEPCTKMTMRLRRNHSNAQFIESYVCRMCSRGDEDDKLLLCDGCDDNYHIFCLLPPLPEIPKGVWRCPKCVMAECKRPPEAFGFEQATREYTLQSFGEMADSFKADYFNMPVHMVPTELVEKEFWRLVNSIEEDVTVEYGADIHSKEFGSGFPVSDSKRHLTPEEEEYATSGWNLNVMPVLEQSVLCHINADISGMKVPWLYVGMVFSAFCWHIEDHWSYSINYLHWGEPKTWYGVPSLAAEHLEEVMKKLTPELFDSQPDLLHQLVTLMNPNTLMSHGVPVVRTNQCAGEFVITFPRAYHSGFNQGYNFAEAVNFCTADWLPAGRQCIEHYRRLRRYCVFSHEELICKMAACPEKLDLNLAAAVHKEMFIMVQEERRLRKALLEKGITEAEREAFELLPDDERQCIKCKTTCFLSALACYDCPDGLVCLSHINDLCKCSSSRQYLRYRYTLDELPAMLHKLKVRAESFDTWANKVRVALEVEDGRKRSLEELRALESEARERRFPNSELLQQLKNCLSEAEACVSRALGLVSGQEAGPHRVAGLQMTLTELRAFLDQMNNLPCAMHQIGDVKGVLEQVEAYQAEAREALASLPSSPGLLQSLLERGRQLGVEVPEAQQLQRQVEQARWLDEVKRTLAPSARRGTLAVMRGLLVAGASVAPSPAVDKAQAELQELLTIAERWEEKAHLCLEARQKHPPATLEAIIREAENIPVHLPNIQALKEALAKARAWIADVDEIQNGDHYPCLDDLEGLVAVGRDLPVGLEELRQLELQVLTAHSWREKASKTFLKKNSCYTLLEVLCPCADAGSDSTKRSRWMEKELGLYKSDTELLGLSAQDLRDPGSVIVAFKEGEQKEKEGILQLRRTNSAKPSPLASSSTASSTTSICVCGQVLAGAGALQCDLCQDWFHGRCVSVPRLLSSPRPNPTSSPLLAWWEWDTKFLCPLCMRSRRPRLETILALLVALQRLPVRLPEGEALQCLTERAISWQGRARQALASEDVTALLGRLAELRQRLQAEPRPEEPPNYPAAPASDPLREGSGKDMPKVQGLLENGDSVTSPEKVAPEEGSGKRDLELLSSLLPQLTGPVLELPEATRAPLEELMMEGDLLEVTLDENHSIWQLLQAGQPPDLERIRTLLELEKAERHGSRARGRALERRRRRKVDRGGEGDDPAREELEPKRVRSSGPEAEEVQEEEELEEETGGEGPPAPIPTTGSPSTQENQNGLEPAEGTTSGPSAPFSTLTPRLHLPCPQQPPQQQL
Chain of Prolyl hydroxylase EGLN3 (Q9H6Z9 whole entry): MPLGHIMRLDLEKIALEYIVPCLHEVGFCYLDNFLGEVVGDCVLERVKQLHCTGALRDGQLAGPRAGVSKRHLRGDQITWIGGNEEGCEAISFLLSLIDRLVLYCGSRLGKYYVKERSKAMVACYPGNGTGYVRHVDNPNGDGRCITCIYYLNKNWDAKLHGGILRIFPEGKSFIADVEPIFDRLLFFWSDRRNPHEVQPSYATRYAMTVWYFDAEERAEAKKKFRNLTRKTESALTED

Broadly, the pKa is the negative logarithm of the acid dissociation constant. Low readings indicate a stronger acid or weaker base, high ones a weaker acid or stronger base. In [1], `CCNc1nc2cnccc2c(=O)[nH]1` returned a pKa of 8.6. Also, the IC50 in series [2] is 3160 nM.
In series [1], `CCCc1nc2cnccc2c(=O)[nH]1` yielded a pKa of 8.8. The IC50 in [2] was 12600 nM.
In general, logD refers to the decadic logarithm of the distribution of all forms, ionised or not, between an organic phase and buffer at a given pH. Higher therefore signals higher lipophilicity. On to `O=c1[nH]c(Oc2cnn(C3CCCC3)c2)nc2cnccc12`, for which the IC50 in [3] was 126 nM; in [4] (read-out: IC50), 2500 nM; in [4] (read-out: pIC50 (converted)), 5010 nM; against Prolyl hydroxylase EGLN3 it was over 100000 nM; in series [5], 2000 nM; in series [6] it was 501 nM. The IC50 in [7] is 794 nM; in series [8], over 100000 nM; in series [2], 631 nM; in series [9], 398 nM. In addition, the logD in “physchem” is 1.7.
As for `CCOc1nc2cnccc2c(=O)[nH]1`, the IC50 in [10] is 63100 nM; in series [2], 1000 nM. Moreover, in [1], the pKa was 7.5.
With `O=c1[nH]c(Oc2ccc(Cl)c(O)c2)nc2cnccc12`, the IC50 is 200 nM in series [3]; 31600 nM in series [4] (read-out: pIC50 (converted)); over 100000 nM against Prolyl hydroxylase EGLN3; 2000 nM in [5]; 316 nM in series [6]; 398 nM in series [7]. In addition, the IC50 in series [8] is over 100000 nM; in series [2], 398 nM; in series [9] it was 126 nM. Also, in the series “physchem”, the logD was found to be 1.1.
For the molecule `CCSc1nc2cnccc2c(=O)[nH]1`, the IC50 is over 100000 nM in [10] and 794 nM in series [2]. Also, in series [1], the pKa was 6.8.
With `O=c1[nH]c(Oc2cnn(Cc3ccccc3)c2)nc2cnccc12`, the IC50 in series [3] is 63.1 nM; in [4] (read-out: pIC50 (converted)) it was 3980 nM; in [10], 5010 nM; on Prolyl hydroxylase EGLN3 it was over 100000 nM; in [5] it was 2000 nM; in series [6] it was 398 nM. In addition, the IC50 was 631 nM in [7], over 100000 nM in series [8], 501 nM in series [2] and 501 nM in series [9]. For the same molecule, in the series “physchem”, the logD was determined as 1.8.
For `O=c1[nH]c(Oc2cnn(CC3CCCCC3)c2)nc2cnccc12`, the IC50 in series [3] is 79.4 nM; in [4] (read-out: IC50) it was 2500 nM; in series [10] it was 5010 nM; at Prolyl hydroxylase EGLN3, over 100000 nM; in series [5] it was 2000 nM; in [6], 398 nM. Also, the IC50 in series [7] was 631 nM; in [8], over 100000 nM; in [2] it was 631 nM; in series [9], 501 nM. The molecule also gave a logD in the series “physchem” of 2.9.
